Ends that are not written are not given here.
Experiments:
[1] = system: Metalloprotease (type IV) collagenase from C. histolyticume; test: Kinetics of Pep-NC cleavage by collagenase; format: in vitro ADME; settings: GPC; for change of molecular weight after incubation with collagenase: collagenase 30 units·mL–1, 24 h
Procedure, shortened: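 Polymer at 5 mg·mL–1 in PBS pH 7.4 with 0.9 mM CaCl2 and 0.02% NaN3, held 3 h at 4 °C, then 37 °C. l-Pep-NC incubated with or without type IV collagenase (0.5 units·mL–1); d-Pep-NC with 30 units·mL–1 for 24 h. Timed l-Pep-NC aliquots quenched 1 h with 0.1 M EDTA, dialysed, lyophilised. Mn by GPC (DMF/10 mM LiCl, 65 °C, RI detection, PEG standards).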

[2] = Determination of cloud points of polymers; format: physicochemical; settings: in PBS; refers to Table 1
Dynamic light scattering = format: physicochemical; settings: DLS, 1 mg·mL–1 in PBS pH 7.4, 37 °C, 173° angle; micelles as prepared
[3] = 37 °C, 5 mg·mL–1 polymer in PBS pH 7.4 with 0.9 mM CaCl2

Row | Sequence | change of molecular weight after incubation with collagenase [1, 3] | change of molecular weight in the absence of the enzyme ([1]; 24 h, 37 °C, PBS pH 7.4) | time for cleavage of the peptide block ([1]; collagenase 0.5 units·mL–1, 37 °C, 5 mg·mL–1 polymer in PBS pH 7.4 with 0.9 mM CaCl2) [min] | LCST [2] [°C] | Z-average diameter (Dynamic light scattering) [nm]
1 | KGPQGIFGQK [D-Pep-NC, (NIPAM-co-HPMA-Cys)-PEG-D-Peptide-PEG-P(NIPAM-co-HPMA-Cys)] | did not change |  |  |  | 
2 | KGPQGIFGQK [L-Pep-NC, P(NIPAM-co-HPMA-Cys)-PEG-peptide-PEG-P(NIPAM-co-HPMA-Cys)] | reduced to half its original molecular weight | No change in the molecular weight | 160 |  | 
3 | KGPQGIFGQK [Pep-NC, P(NIPAM-co-HPMA-Cys)-PEG-peptide-PEG-P(NIPAM-co-HPMA-Cys)] |  |  |  | ~31 | 87 ± 1

Source: paper PMC7218746 (Biomacromolecules, 2020)
